According to article PMC2865185 (The FEBS journal, 2009):
Changes are numbered by the printed parent chain. Where two headings read alike, the source gives them in different places.

Assays:
EphA3 kinase domain = settings: juxtamembrane peptide, ref [20], cited from earlier work
[1] = biological target: T1, EphA3 kinase domain (wild-type) (Homo sapiens, UniProt P29320); experiment: ADP-Quest kinase assay, wild-type EphA3 kinase domain; assay type: biochemical; settings: for kcat/Km / kcat: 200 µM ATP, room temperature, ADP-Quest; for kcat: ± SD from two independent experiments, in duplicate
T1 sequence (P29320 621-882 limits assumed): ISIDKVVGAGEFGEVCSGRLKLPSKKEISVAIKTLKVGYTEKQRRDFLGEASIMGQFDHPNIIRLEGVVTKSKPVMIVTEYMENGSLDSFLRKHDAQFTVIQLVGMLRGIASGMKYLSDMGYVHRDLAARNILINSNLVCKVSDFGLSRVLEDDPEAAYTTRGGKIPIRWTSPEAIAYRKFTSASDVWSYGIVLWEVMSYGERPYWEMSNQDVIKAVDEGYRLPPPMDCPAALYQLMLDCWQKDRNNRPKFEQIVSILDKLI
Summary of the method: (§1)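 EphA3 kinase domain, wild-type or point mutant made by site-directed mutagenesis, expressed in E. coli BL21 Gold (DE3). His-tag purified, thrombin-cleaved, gel-filtered, then autophosphorylated with 10 mM each ATP and MgCl2; free nucleotide removed by anion exchange. ADP-Quest fluorescence (ex 530/em 590 nm) at room temperature. Peptide 1–4000 µM, ATP 200 µM, enzyme 10 nM–5 µM. Duplicates, background-ADP corrected. Km/Vmax from Michaelis–Menten fit; SD from two independent experiments.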

EphA3(K785E) = biological target: T2, EphA3(K785E) (Homo sapiens, UniProt P29320, K785E); experiment: ADP-Quest kinase assay, EphA3 K785E mutant; assay type: biochemical
T2 sequence (P29320 577-947 K785E limits assumed): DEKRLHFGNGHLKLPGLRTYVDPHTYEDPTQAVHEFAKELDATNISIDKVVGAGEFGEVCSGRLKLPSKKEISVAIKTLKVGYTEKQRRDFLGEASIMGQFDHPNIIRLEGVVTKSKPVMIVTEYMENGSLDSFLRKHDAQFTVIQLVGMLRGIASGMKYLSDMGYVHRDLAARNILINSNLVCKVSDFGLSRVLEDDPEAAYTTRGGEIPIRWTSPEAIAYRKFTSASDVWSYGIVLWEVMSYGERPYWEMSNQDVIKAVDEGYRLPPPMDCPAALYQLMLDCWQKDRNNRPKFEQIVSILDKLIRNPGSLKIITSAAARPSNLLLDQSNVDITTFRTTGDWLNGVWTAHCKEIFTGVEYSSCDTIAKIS
Summary of the method: as §1

EphA3(N830A) = biological target: T3, EphA3(N830A) (Homo sapiens, UniProt P29320, N830A); experiment: ADP-Quest kinase assay, EphA3 N830A mutant; assay type: biochemical; settings: for kcat/Km / Km / kcat: 200 µM ATP, room temperature, ADP-Quest; for Km / kcat: peptide 1 to 4000 µM, ± SD from two independent experiments, in duplicate
T3 sequence (P29320 621-882 N830A limits assumed): T1 sequence (P29320 621-882 limits assumed) with N210A
Summary of the method: as §1

EphA7 = biological target: T4, EphA7 (Homo sapiens, UniProt Q15375); experiment: Isoform specificity of EPHOPT, EphA7; assay type: biochemical; settings: in words; EphA7, non-arginine at position 782
T4 sequence (Q15375 633-894 limits assumed): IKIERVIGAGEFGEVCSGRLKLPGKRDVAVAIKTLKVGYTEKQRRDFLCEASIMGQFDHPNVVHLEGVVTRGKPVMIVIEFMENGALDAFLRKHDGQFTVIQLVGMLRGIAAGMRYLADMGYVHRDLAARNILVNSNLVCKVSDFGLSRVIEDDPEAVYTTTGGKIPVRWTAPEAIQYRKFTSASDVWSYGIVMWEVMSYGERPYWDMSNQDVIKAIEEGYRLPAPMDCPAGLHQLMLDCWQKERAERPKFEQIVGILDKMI
Summary of the method: (§2)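 Each kinase prepared by target. EphA5, EphA7 and EphB3 were autophosphorylated with 10 mM each ATP and MgCl2, then freed of nucleotide by anion exchange. EphB2 and EphB4 were bought in active form and used unmodified. ADP-Quest fluorescence read-out (ex 530/em 590 nm) at room temperature. Peptide substrate 1–4000 µM, ATP 200 µM, enzyme 10 nM–5 µM. Duplicates, background-corrected. Kinetic constants from Michaelis–Menten fit.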

EphB3 = biological target: T5, EphB3 (Homo sapiens, UniProt P54753); experiment: Isoform specificity of EPHOPT, EphB3; assay type: biochemical; settings: in words
T5 sequence (P54753 633-896 limits assumed): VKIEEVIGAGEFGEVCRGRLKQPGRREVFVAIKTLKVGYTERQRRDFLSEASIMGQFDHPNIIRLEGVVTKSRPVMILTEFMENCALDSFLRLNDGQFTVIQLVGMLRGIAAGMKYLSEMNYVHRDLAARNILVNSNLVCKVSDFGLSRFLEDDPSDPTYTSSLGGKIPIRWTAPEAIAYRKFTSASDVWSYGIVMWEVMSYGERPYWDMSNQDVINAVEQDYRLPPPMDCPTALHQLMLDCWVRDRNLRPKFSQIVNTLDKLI
Summary of the method: as §2

EphB2 = biological target: T6, EphB2 (Homo sapiens, UniProt P29323); experiment: Isoform specificity of EPHOPT, EphB2; assay type: biochemical; settings: in words; EphB2, non-arginine at position 782
T6 sequence (P29323 621-884 limits assumed): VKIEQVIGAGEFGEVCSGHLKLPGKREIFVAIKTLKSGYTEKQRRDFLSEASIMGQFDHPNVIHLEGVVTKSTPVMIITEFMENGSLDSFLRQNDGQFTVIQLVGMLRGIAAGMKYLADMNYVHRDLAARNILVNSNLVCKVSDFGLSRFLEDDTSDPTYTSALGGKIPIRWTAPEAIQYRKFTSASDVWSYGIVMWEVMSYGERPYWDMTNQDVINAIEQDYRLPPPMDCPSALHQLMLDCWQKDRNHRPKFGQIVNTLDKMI
Summary of the method: as §2

[2] = test system: EphA5, EphA7, EphB3, EphB4, EphB2 (relative to EphA3); experiment: Isoform specificity of EPHOPT, other EPH kinase domains; assay type: biochemical
Summary of the method: as §2

EphB4 = biological target: T7, EphB4 (Homo sapiens, UniProt P54760); experiment: Isoform specificity of EPHOPT, EphB4; assay type: biochemical; settings: in words; EphB4, non-arginine at position 782
T7 sequence (P54760 615-899 limits assumed): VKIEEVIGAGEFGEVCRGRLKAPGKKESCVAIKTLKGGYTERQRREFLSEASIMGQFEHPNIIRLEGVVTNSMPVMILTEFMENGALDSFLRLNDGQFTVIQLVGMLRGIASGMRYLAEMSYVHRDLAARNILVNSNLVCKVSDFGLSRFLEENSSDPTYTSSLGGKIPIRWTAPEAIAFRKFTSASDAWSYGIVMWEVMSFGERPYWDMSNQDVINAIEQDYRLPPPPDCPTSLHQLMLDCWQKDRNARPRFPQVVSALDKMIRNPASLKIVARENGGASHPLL
Summary of the method: as §2

[3] = Aqueous solubility of peptide; assay type: physicochemical; settings: aqueous buffer
[4] = EphA3(K785E), 200 µM ATP, room temperature, ADP-Quest, ± SD from two independent experiments, in duplicate
[5] = EphA3 K785E mutant, 200 µM ATP, room temperature, ADP-Quest
[6] = EphA3 K785E mutant, peptide 1 to 4000 µM, 200 µM ATP, room temperature, ADP-Quest, ± SD from two independent experiments, in duplicate
[7] = relative to juxtamembrane peptide
[8] = EphA3(N830A) relative to wild-type

D^598PHTYEDPTQ^606 [juxtamembrane EphA3 peptide]
Km (EphA3 kinase domain; EphA3 kinase domain): 1000 ± 20 µM | catalytic efficiency (EphA3 kinase domain; EphA3 kinase domain): 200 min⁻¹ mM⁻¹ | kcat (EphA3 kinase domain; EphA3 kinase domain): 199 ± 9 min⁻¹ | kcat (EphA3 kinase domain; quoted for comparison with EPHOPT): 199 per minute

KQWDNYEFIW [OPTYF]
kcat/Km [1]: 233880 M⁻¹ s⁻¹ | kcat [1]: 421 ± 30 min⁻¹ | kcat ([1]; peptide 1 to 4000 µM): 421 ± 30 min⁻¹ | relative change in Km ([1]; relative to EPHOPT): ~ 2 -fold | relative change in kcat ([1]; relative to EPHOPT): ~ 2 -fold | kcat/Km (EphA3(K785E); EphA3(K785E), 200 µM ATP, room temperature, ADP-Quest): 0.155 µM/min | kcat (EphA3(K785E); [4]): 0.383 ± 0.13 s⁻¹ | kcat/Km (EphA3(K785E); [5]): 2580 M⁻¹ s⁻¹ | kcat (EphA3(K785E); [6]): 0.383 ± 0.13 s⁻¹ | weaker affinity (relative to EPHOPT) (EphA3(N830A); EphA3(N830A), OPTYF versus EPHOPT): 5 -fold | kcat/Km (EphA3(N830A); EphA3 N830A mutant): 3280 M⁻¹ s⁻¹ | Km (EphA3(N830A); EphA3 N830A mutant): 152 ± 35 µM | kcat (EphA3(N830A); EphA3 N830A mutant): 0.5 ± 0.0233 s⁻¹

KQWDNYEKIW [OPTYK]
kcat/Km [1]: 34270 M⁻¹ s⁻¹ | kcat ([1]; peptide 1 to 4000 µM): 220 ± 27 min⁻¹

KQWDNYEpYIW [EPHOPT]
catalytic efficiency (EphA7) (EphA7): lower catalytic efficiencies | kcat/Km [1]: 787030 M⁻¹ s⁻¹ | kcat [1]: 850 ± 44 per minute | kcat ([1]; peptide 1 to 4000 µM): 850 ± 44 min⁻¹ | drop in Km [1, 7]: almost two orders of magnitude | increase in catalytic efficiency [1, 7]: over 200 -fold | increase in kcat [1, 7]: 4 -fold | catalytic efficiency of EphB3 relative to EphA5 (EphB3): nearly as efficient as EphA5 | substrate affinity at EphB3 relative to EphA3 (EphB3): nearly identical substrate affinity as EphA3 | decrease in catalytic efficiency (EphA3(K785E); EphA3(K785E) relative to wild-type): 260 -fold | negative effect on Km (EphA3(K785E); EphA3(K785E) relative to wild-type enzyme): about an order of magnitude | kcat (EphA3(K785E); [4]): 0.567 ± 0.012 s⁻¹ | kcat/Km (EphA3(K785E); [5]): 3020 M⁻¹ s⁻¹ | Km (EphA3(K785E); [6]): 188 ± 64 µM | kcat (EphA3(K785E); [6]): 0.567 ± 0.012 s⁻¹ | catalytic efficiency (EphB2) (EphB2): lower catalytic efficiencies | decrease in catalytic efficiency (EphA3(N830A); [8]): more than one order of magnitude decrease | decrease in kcat/Km (EphA3(N830A); [8]): 56 -fold | kcat/Km (EphA3(N830A); EphA3(N830A)): 0.835 µM/min | kcat/Km (EphA3(N830A); EphA3 N830A mutant): 13900 M⁻¹ s⁻¹ | Km (EphA3(N830A); EphA3 N830A mutant): 39.5 ± 0.7 µM | kcat (EphA3(N830A); EphA3 N830A mutant): 0.55 ± 0.0233 s⁻¹ | rank order of catalytic efficiency across isoforms ([2]; EphA3 and five other EPH kinases, Supplemental Table S2): EphA3>EphA5≅EphB3>>EphA7≅EphB4>>EphB2 | selectivity for EphA3 over other EPH kinases ([2]; in words): mildly to strongly selective for EphA3 | catalytic efficiency (EphB4) (EphB4): lower catalytic efficiencies | solubility [3]: ≥ 100000 µM
